# Calls of active or inactive are those of the source. The rule behind the calls is not given here.
# What was measured:
# Staphylococcus aureus [1] = assay: Potentiation of oxacillin-induced antibacterial activity against Staphylococcus aureus ATCC 25923 assessed as reduction in oxacillin MIC at 0.0005 mM incubated for 20 hrs by serial dilution broth microplate method; assay type: functional, organism-based
# Staphylococcus aureus [2] = assay: Potentiation of […] antibacterial activity against Staphylococcus aureus ATCC 25923 assessed as reduction in ampicillin and sulbactam MIC MIC incubated for 20 hrs by serial dilution broth microplate method; assay type: functional, organism-based
# Staphylococcus aureus [3] = assay: Potentiation of neomycin-induced antibacterial activity against Staphylococcus aureus ATCC 25923 assessed as reduction in […] MIC incubated for 20 hrs by serial dilution broth microplate method; assay type: functional, organism-based
# [4] = target: T1, Methicillin resistance mecR1 protein (Staphylococcus aureus) (UniProt P0A0B1); assay: Inhibition of MecR1 in methicillin-resistant Staphylococcus aureus HEMSA assessed as reduction in ampicillin and sulbactam MIC at 0.0039 mM incubated for 20 hrs by serial dilution broth microplate method
# T1 sequence (whole entry): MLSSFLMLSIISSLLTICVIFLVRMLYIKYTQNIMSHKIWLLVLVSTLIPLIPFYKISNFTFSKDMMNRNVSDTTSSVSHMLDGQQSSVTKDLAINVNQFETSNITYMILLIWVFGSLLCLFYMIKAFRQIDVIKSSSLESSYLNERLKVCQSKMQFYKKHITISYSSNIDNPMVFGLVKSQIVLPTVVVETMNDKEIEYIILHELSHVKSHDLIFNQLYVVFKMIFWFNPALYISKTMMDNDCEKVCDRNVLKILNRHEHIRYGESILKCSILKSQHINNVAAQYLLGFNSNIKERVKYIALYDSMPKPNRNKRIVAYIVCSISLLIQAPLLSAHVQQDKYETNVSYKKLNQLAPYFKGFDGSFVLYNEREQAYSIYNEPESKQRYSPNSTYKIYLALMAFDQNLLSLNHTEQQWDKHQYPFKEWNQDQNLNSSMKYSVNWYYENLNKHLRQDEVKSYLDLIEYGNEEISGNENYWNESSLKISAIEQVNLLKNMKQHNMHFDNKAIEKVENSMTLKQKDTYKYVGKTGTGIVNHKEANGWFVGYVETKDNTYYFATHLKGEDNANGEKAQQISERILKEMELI
# In short: (§1)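 Chemosensitization in MRSA HEMSA 5 measured by CLSI broth microdilution in Mueller-Hinton broth. Serial two-fold dilutions of antibiotic (oxacillin, cloxacillin, ampicillin/sulbactam 2:1, ciprofloxacin or neomycin) combined with compound at fixed concentration not exceeding ¼ of its own MIC. Inoculum OD 0.5 diluted 1:100. Read after 20 h at 37 °C. Result given as fold reduction of antibiotic MIC.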
# Staphylococcus aureus [5] = assay: Resistance index, ratio of MIC for methicillin-resistant Staphylococcus aureus HEMSA to MIC for Staphylococcus aureus ATCC 25923; assay type: functional
# [6] = target: T1, Methicillin resistance mecR1 protein (Staphylococcus aureus); assay: Inhibition of MecR1 in methicillin-resistant Staphylococcus aureus HEMSA assessed as reduction in neomycin MIC at 0.0039 mM incubated for 20 hrs by serial dilution broth microplate method; in short: as §1
# Staphylococcus aureus [7] = assay: Potentiation of […] antibacterial activity against Staphylococcus aureus ATCC 25923 assessed as reduction in cloxacillin MIC incubated for 20 hrs by serial dilution broth microplate method; assay type: functional, organism-based
# Staphylococcus aureus [8] = assay: Antimicrobial activity against methicillin-resistant Staphylococcus aureus HEMSA incubated for 20 hrs by serial dilution broth microplate method; assay type: functional
# In short: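 Broth microdilution MIC per CLSI in Mueller-Hinton broth against clinical isolate MRSA HEMSA 5. Bacterial suspension adjusted to OD 0.5, diluted 1:100 and added to serial two-fold dilutions of test agent. Ampicillin/sulbactam used at 2:1 ratio. Growth read after 20 h at 37 °C.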
# Staphylococcus aureus [9] = assay: Antimicrobial activity against Staphylococcus aureus ATCC 25923 incubated for 20 hrs by serial dilution broth microplate method; assay type: functional; conditions: ATCC 25923, 20 h
# In short: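 Broth dilution per CLSI in Mueller-Hinton broth, serial two-fold dilutions; compounds alone against reference strain, inoculum from suspension at OD 0.5 diluted 1:100; read after 20 h at 37 °C. MIC taken as lowest concentration inhibiting growth.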
# [10] = target: T1, Methicillin resistance mecR1 protein (Staphylococcus aureus); assay: Inhibition of MecR1 in methicillin-resistant Staphylococcus aureus HEMSA assessed as reduction in cloxacillin MIC at 0.0039 mM incubated for 20 hrs by serial dilution broth microplate method; in short: as §1
# [11] = target: T1, Methicillin resistance mecR1 protein (Staphylococcus aureus); assay: Inhibition of MecR1 in methicillin-resistant Staphylococcus aureus HEMSA assessed as reduction in oxacillin A MIC at 0.0039 mM incubated for 20 hrs by serial dilution broth microplate method; in short: as §1
# [12] = target: T1, Methicillin resistance mecR1 protein (Staphylococcus aureus); assay: Inhibition of MecR1 in methicillin-resistant Staphylococcus aureus HEMSA assessed as reduction in ciprofloxacin MIC at 0.0039 mM incubated for 20 hrs by serial dilution broth microplate method; in short: as §1
# Staphylococcus aureus [13] = assay: Potentiation of ciprofloxacin -induced antibacterial activity against Staphylococcus aureus ATCC 25923 assessed as reduction in […] MIC incubated for 20 hrs by serial dilution broth microplate method; assay type: functional, organism-based
# [14] = target: T1, Methicillin resistance mecR1 protein (Staphylococcus aureus); assay: Inhibition of MecR1 in methicillin-resistant Staphylococcus aureus HEMSA assessed as reduction in neomycin MIC at 0.5 mM incubated for 20 hrs by serial dilution broth microplate method; in short: as §1
# Staphylococcus aureus [15] = assay: Potentiation of oxacillin-induced antibacterial activity against Staphylococcus aureus ATCC 25923 assessed as reduction in oxacillin MIC at 0.5 mM incubated for 20 hrs by serial dilution broth microplate method; assay type: functional, organism-based
# [16] = target: T1, Methicillin resistance mecR1 protein (Staphylococcus aureus); assay: Inhibition of MecR1 in methicillin-resistant Staphylococcus aureus HEMSA assessed as reduction in ampicillin and sulbactam MIC at 0.5 mM incubated for 20 hrs by serial dilution broth microplate method; in short: as §1
# [17] = target: T1, Methicillin resistance mecR1 protein (Staphylococcus aureus); assay: Inhibition of MecR1 in methicillin-resistant Staphylococcus aureus HEMSA assessed as reduction in oxacillin A MIC at 0.5 mM incubated for 20 hrs by serial dilution broth microplate method; in short: as §1
# [18] = target: T1, Methicillin resistance mecR1 protein (Staphylococcus aureus); assay: Inhibition of MecR1 in methicillin-resistant Staphylococcus aureus HEMSA assessed as reduction in cloxacillin MIC at 0.5 mM incubated for 20 hrs by serial dilution broth microplate method; in short: as §1
# [19] = target: T1, Methicillin resistance mecR1 protein (Staphylococcus aureus); assay: Inhibition of MecR1 in methicillin-resistant Staphylococcus aureus HEMSA assessed as reduction in ciprofloxacin MIC at 0.5 mM incubated for 20 hrs by serial dilution broth microplate method; in short: as §1
# [20] = target: T1, Methicillin resistance mecR1 protein (Staphylococcus aureus); assay: Inhibition of MecR1 in methicillin-resistant Staphylococcus aureus HEMSA assessed as reduction in ciprofloxacin MIC at 0.25 mM incubated for 20 hrs by serial dilution broth microplate method; in short: as §1
# [21] = target: T1, Methicillin resistance mecR1 protein (Staphylococcus aureus); assay: Inhibition of MecR1 in methicillin-resistant Staphylococcus aureus HEMSA assessed as reduction in ampicillin and sulbactam MIC at 0.25 mM incubated for 20 hrs by serial dilution broth microplate method; in short: as §1
# [22] = target: T1, Methicillin resistance mecR1 protein (Staphylococcus aureus); assay: Inhibition of MecR1 in methicillin-resistant Staphylococcus aureus HEMSA assessed as reduction in cloxacillin MIC at 0.25 mM incubated for 20 hrs by serial dilution broth microplate method; in short: as §1
# [23] = target: T1, Methicillin resistance mecR1 protein (Staphylococcus aureus); assay: Inhibition of MecR1 in methicillin-resistant Staphylococcus aureus HEMSA assessed as reduction in oxacillin A MIC at 0.25 mM incubated for 20 hrs by serial dilution broth microplate method; in short: as §1
# [24] = target: T1, Methicillin resistance mecR1 protein (Staphylococcus aureus); assay: Inhibition of MecR1 in methicillin-resistant Staphylococcus aureus HEMSA assessed as reduction in neomycin MIC at 0.25 mM incubated for 20 hrs by serial dilution broth microplate method; in short: as §1
Structure (SMILES),Activity (Staphylococcus aureus [2]),Activity (Staphylococcus aureus [3]),Ratio (Staphylococcus aureus [5]),Activity (Staphylococcus aureus [7]),MIC (Staphylococcus aureus [8]) [µM],MIC (Staphylococcus aureus [9]) [µM],Activity (Staphylococcus aureus [13]),Activity (Staphylococcus aureus [15]),inhibition [17],other results
O=C1NC(N2CCNCC2)=N/C1=C\c1cc2ccccc2c2ccccc12,inactive,inactive,8,inactive,15.6,1.9,inactive,–,–,Activity (Staphylococcus aureus [1]): inactive; inhibition [4]: inactive; inhibition [6]: inactive; fold change (FC) [10]: 2; inhibition [11]: inactive; inhibition [12]: inactive
O=C(O)c1cn(C2CC2)c2cc(N3CCNCC3)c(F)cc2c1=O [CIPROFLOXACIN],–,–,37,–,14,0.38,–,–,–,–
Cc1onc(-c2ccccc2)c1C(=O)N[C@@H]1C(=O)N2[C@@H]1SC(C)(C)[C@@H]2C(=O)O [OXACILLIN],–,–,>1500,–,710,0.47,–,–,–,–
CC1(c2cccc3ccccc23)NC(=O)N(CCCN)C1=O (stereo unspecified),inactive,inactive,–,inactive,> 1000,> 1000,inactive,inactive,inactive,inhibition [14]: inactive; inhibition [16]: inactive; inhibition [18]: inactive; inhibition [19]: inactive
O=C1NC(N2CCNCC2)=N/C1=C\c1ccsc1,inactive,inactive,–,inactive,1000,> 1000,inactive,inactive,–,inhibition [20]: inactive; inhibition [21]: inactive; inhibition [22]: inactive; inhibition [23]: inactive; inhibition [24]: inactive
O=C1NC(N2CCNCC2)=N/C1=C\c1cccs1,inactive,inactive,–,inactive,> 1000,> 1000,inactive,inactive,inactive,inhibition [14]: inactive; inhibition [16]: inactive; inhibition [18]: inactive; inhibition [19]: inactive
O=C1N/C(=C\c2ccc(Cl)cc2Cl)C(=O)N1CC(O)CN1CCNCC1 (stereo unspecified),–,–,–,–,> 1000,> 1000,–,inactive,inactive,–
O=C1N/C(=C\c2ccc(Cl)cc2)C(=O)N1CC(O)CN1CCNCC1 (stereo unspecified),–,–,–,–,1000,> 1000,–,–,–,–
